Data as given in ChEMBL document CHEMBL1671618, “Functional cloning and characterization of the multidrug efflux pumps NorM from Neisseria gonorrhoeae and YdhE from Escherichia coli” (Antimicrob Agents Chemother, 2008).

Key:
[1] = Binding affinity to Neisseria gonorrhoeae FA19 multidrug efflux protein NorM expressed in Escherichia coli AG100AX in presence of 0.02% DDM surfactant by fluorescence polarization assay
[2] = molecular target: T1, Multidrug efflux pump subunit AcrB (Escherichia coli (strain K12), UniProt P31224); experiment: Binding affinity to Escherichia coli K-12 multidrug efflux protein AcrB at pH 8.4 by equilibrium dialysis method
T1 sequence (P31224 whole entry): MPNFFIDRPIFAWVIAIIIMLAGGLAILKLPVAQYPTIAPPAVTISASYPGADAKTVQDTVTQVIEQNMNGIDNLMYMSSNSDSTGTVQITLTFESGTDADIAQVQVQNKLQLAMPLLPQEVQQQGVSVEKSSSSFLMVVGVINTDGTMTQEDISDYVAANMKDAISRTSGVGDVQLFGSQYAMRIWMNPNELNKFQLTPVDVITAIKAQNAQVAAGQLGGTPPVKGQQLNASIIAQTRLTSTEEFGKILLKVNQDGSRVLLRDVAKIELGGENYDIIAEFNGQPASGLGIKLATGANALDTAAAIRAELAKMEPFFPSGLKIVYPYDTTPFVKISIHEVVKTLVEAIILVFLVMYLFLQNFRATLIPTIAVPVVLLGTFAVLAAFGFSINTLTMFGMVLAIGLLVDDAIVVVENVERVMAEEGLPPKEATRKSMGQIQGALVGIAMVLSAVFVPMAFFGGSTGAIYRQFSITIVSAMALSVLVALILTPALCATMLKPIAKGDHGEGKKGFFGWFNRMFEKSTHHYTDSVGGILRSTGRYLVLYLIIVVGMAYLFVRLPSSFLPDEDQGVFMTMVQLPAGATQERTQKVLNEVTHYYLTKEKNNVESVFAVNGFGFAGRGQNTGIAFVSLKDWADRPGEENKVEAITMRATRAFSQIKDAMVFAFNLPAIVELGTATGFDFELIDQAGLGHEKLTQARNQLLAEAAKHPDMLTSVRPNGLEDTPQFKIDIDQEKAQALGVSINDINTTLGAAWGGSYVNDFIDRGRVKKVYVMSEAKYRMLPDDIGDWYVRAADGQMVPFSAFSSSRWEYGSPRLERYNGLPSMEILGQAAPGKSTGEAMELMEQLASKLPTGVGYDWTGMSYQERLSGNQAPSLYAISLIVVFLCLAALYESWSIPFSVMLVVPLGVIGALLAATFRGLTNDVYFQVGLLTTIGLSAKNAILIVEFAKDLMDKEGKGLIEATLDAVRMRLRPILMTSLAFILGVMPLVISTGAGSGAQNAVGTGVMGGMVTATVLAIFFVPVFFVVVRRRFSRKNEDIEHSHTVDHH

Escherichia coli [3] = experiment: Antimicrobial activity against AcrAB-deficient Escherichia coli AG100AX harboring pBADomeganorM plasmid containing Neisseria gonorrhoeae multidrug efflux pump NorM after 18 to 24 hrs by two fold dilution method; type: functional
Escherichia coli [4] = experiment: Antimicrobial activity against AcrAB-deficient Escherichia coli AG100AX harboring pBADomegaydhE plasmid containing Escherichia coli multidrug efflux pump YdhE after 18 to 24 hrs by two fold dilution method; type: functional
[5] = Binding affinity to Neisseria gonorrhoeae FA19 multidrug efflux protein NorM expressed in Escherichia coli AG100AX in presence of => 100 mM NaCl by fluorescence polarization assay
How it was run: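 NaCl at 100 to 400 mM added to rhodamine 6G (1 μM) binding mixtures with purified His6-NorM in 20 mM HEPES-NaOH pH 7.5, 0.02% DDM.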

[6] = molecular target: T2, Multidrug resistance protein MdtK (Escherichia coli (strain K12), UniProt P37340); experiment: Binding affinity to Escherichia coli K-12 multidrug efflux protein YdhE […] in presence of 0.02% DDM surfactant by fluorescence polarization assay
T2 sequence (P37340 whole entry): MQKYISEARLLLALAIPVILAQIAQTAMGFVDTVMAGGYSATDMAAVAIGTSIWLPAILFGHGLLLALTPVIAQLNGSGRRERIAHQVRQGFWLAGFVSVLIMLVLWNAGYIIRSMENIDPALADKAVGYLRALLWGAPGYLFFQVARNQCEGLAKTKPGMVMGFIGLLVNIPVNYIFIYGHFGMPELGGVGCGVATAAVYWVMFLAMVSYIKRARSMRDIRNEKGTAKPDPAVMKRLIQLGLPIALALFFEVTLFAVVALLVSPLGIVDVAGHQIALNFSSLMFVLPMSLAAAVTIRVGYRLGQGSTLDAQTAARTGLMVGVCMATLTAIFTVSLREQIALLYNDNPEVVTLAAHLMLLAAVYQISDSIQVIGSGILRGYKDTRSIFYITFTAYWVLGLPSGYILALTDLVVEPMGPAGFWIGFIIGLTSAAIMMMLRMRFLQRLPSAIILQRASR

[7] = Binding affinity to Neisseria gonorrhoeae FA19 multidrug efflux protein NorM […] using Scatchard plot in presence of 0.02% DDM surfactant by fluorescence polarization assay
[8] = molecular target: T2, Multidrug resistance protein MdtK; experiment: Binding affinity to purified detergent-solubilized Escherichia coli K-12 multidrug efflux protein YdhE by equilibrium dialysis method
How it was run: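 YdhE carried a C-terminal His6 tag and was overproduced in E. coli TOP10 by L-arabinose induction. It was solubilized in 1% DDM, then purified by Ni2+-affinity and G-200 sizing in 20 mM HEPES-NaOH pH 7.5 with 0.02% DDM. Purity was >90% by SDS-PAGE. Rhodamine 6G binding was measured by equilibrium dialysis to give the KD and the binding stoichiometry.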

[9] = Binding affinity to Neisseria gonorrhoeae FA19 multidrug efflux protein NorM expressed in Escherichia coli AG100AX at pH 8.5 by fluorescence polarization assay
How it was run: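 Rhodamine 6G (1 μM) binding to purified DDM-solubilized His6-NorM, measured by steady-state fluorescence polarization across pH 5.8 to 8.5. Excitation 527 nm, emission 550 nm, 25°C, 5-min equilibration per titration point. KD fitted at each pH.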

Escherichia coli [10] = experiment: Antimicrobial activity against AcrAB-deficient Escherichia coli AG100AX harboring pBAD plasmid after 18 to 24 hrs by two fold dilution method; type: functional
How it was run: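 Twofold agar dilution on LB agar containing the antimicrobial, inoculum 10⁴ CFU/spot. Growth was scored after 18–24 h at 37°C, and each MIC determination was repeated at least four times.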

`CC/N=c1\cc2oc3cc(NCC)c(C)cc3c(-c3ccccc3C(=O)OCC)c-2cc1C.Cl` [RHODAMINE 6G HYDROCHLORIDE] gave a Kd [1] of 3.4 µM, a Kd [2] of 10.3 µM and an MIC (Escherichia coli [3]) of 12.5 mg/L. It also gave an MIC (Escherichia coli [4]) of 12.5 mg/L, a Kd [5] of 2.5 µM and a Kd [6] of 3 µM. For the same compound, the Kd [7] was 3.6 µM, the Kd [8] was 3 µM and the Kd [9] was 2.6 µM. For the same compound, the MIC (Escherichia coli [10]) was 3.12 mg/L.
